# From ChEMBL document CHEMBL4689842, “EUbOPEN Chemogenomics Library wave 1” (2021)
# Tested on: U2OS
# Assay: Multiplex assay against U2OS
# Format: toxicity, cell-based
# Conditions: human
# In short: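 Cells stained live at seeding with Hoechst33342, BioTracker Green Microtubule Cytoskeleton Dye, MitoTracker Red and Annexin V Alexa Fluor 680 were imaged on a CQ1 microscope at 37°C and 5% CO2 after compound addition. Their classification by CellPathfinder machine-learning gating ran from Hoechst high-intensity objects versus normal cells, to healthy, pyknosed or fragmented nuclei among normal cells, to mitotic or apoptotic among pyknosed cells. Tubulin, mitochondrial-mass and membrane-permeability phenotypes are per cents of healthy-nucleus cells.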
# [1] = 12 h, 1 µM, compound concentration 1 uM, replicate 1
# [2] = 12 h, 1 µM, compound concentration 1 uM, replicate 2
# [3] = 12 h, 10 µM, compound concentration 10 uM, replicate 1
# [4] = 12 h, 10 µM, compound concentration 10 uM, replicate 2
# [5] = 24 h, 1 µM, compound concentration 1 uM, replicate 1
# [6] = 24 h, 1 µM, compound concentration 1 uM, replicate 2
# [7] = 24 h, 10 µM, compound concentration 10 uM, replicate 1
# [8] = 24 h, 10 µM, compound concentration 10 uM, replicate 2
# [9] = 48 h, 1 µM, compound concentration 1 uM, replicate 1
# [10] = 48 h, 1 µM, compound concentration 1 uM, replicate 2
# [11] = 48 h, 10 µM, compound concentration 10 uM, replicate 1
# [12] = 48 h, 10 µM, compound concentration 10 uM, replicate 2
smiles,measurement,setting,value
COc1cc2ncn(-c3cc(OCc4ccccc4C(F)(F)F)c(C(N)=O)s3)c2cc1OC [GW843682X],Population Apoptotic (%),[1],54%
same,Population Fragmented Nuclei (%),[1],15%
same,Population Healthy Nuclei (%),[1],78%
same,Population Hoechst High Intensity Objects (%),[1],7%
same,Population Membrane Permeable-Phenotype (%),[1],12%
same,Population Mitochondria Different-Phenotype (%),[1],17%
same,Population Mitotic Cells (%),[1],45%
same,Population Normal (%),[1],92%
same,Population Pyknosed Nuclei (%),[1],6%
same,Population Tubulin-Different-Phenotype (%),[1],28%
same,Total Cell Count,[1],170
same,Population Apoptotic (%),[2],50%
same,Population Fragmented Nuclei (%),[2],9%
same,Population Healthy Nuclei (%),[2],80%
same,Population Hoechst High Intensity Objects (%),[2],10%
same,Population Mitochondria Different-Phenotype (%),[2],10%
same,Population Mitotic Cells (%),[2],50%
same,Population Normal (%),[2],89%
same,Population Pyknosed Nuclei (%),[2],9%
same,Population Tubulin-Different-Phenotype (%),[2],20%
same,Total Cell Count,[2],83
same,Population Apoptotic (%),[3],54%
same,Population Fragmented Nuclei (%),[3],12%
same,Population Healthy Nuclei (%),[3],71%
same,Population Hoechst High Intensity Objects (%),[3],13%
same,Population Membrane Permeable-Phenotype (%),[3],28%
same,Population Mitochondria Different-Phenotype (%),[3],83%
same,Population Mitotic Cells (%),[3],45%
same,Population Normal (%),[3],86%
same,Population Pyknosed Nuclei (%),[3],15%
same,Population Tubulin-Different-Phenotype (%),[3],97%
same,Total Cell Count,[3],185
same,Population Apoptotic (%),[4],50%
same,Population Fragmented Nuclei (%),[4],13%
same,Population Healthy Nuclei (%),[4],75%
same,Population Hoechst High Intensity Objects (%),[4],6%
same,Population Membrane Permeable-Phenotype (%),[4],25%
same,Population Mitochondria Different-Phenotype (%),[4],88%
same,Population Mitotic Cells (%),[4],50%
same,Population Normal (%),[4],93%
same,Population Pyknosed Nuclei (%),[4],11%
same,Population Tubulin-Different-Phenotype (%),[4],98%
same,Total Cell Count,[4],68
same,Population Apoptotic (%),[5],62%
same,Population Fragmented Nuclei (%),[5],14%
same,Population Healthy Nuclei (%),[5],76%
same,Population Hoechst High Intensity Objects (%),[5],3%
same,Population Mitochondria Different-Phenotype (%),[5],22%
same,Population Mitotic Cells (%),[5],37%
same,Population Normal (%),[5],96%
same,Population Pyknosed Nuclei (%),[5],8%
same,Population Tubulin-Different-Phenotype (%),[5],20%
same,Total Cell Count,[5],166
same,Population Apoptotic (%),[6],55%
same,Population Fragmented Nuclei (%),[6],11%
same,Population Healthy Nuclei (%),[6],74%
same,Population Hoechst High Intensity Objects (%),[6],5%
same,Population Membrane Permeable-Phenotype (%),[6],10%
same,Population Mitochondria Different-Phenotype (%),[6],19%
same,Population Mitotic Cells (%),[6],44%
same,Population Normal (%),[6],94%
same,Population Pyknosed Nuclei (%),[6],14%
same,Population Tubulin-Different-Phenotype (%),[6],17%
same,Total Cell Count,[6],85
same,Population Apoptotic (%),[7],51%
same,Population Fragmented Nuclei (%),[7],14%
same,Population Healthy Nuclei (%),[7],66%
same,Population Hoechst High Intensity Objects (%),[7],9%
same,Population Membrane Permeable-Phenotype (%),[7],42%
same,Population Mitochondria Different-Phenotype (%),[7],90%
same,Population Mitotic Cells (%),[7],48%
same,Population Normal (%),[7],90%
same,Population Pyknosed Nuclei (%),[7],18%
same,Population Tubulin-Different-Phenotype (%),[7],98%
same,Total Cell Count,[7],190
same,Population Apoptotic (%),[8],50%
same,Population Fragmented Nuclei (%),[8],13%
same,Population Healthy Nuclei (%),[8],69%
same,Population Membrane Permeable-Phenotype (%),[8],41%
same,Population Mitochondria Different-Phenotype (%),[8],91%
same,Population Mitotic Cells (%),[8],50%
same,Population Pyknosed Nuclei (%),[8],17%
same,Population Tubulin-Different-Phenotype (%),[8],97%
same,Total Cell Count,[8],67
same,Population Apoptotic (%),[9],71%
same,Population Fragmented Nuclei (%),[9],16%
same,Population Healthy Nuclei (%),[9],66%
same,Population Hoechst High Intensity Objects (%),[9],8%
same,Population Membrane Permeable-Phenotype (%),[9],16%
same,Population Mitochondria Different-Phenotype (%),[9],33%
same,Population Mitotic Cells (%),[9],28%
same,Population Normal (%),[9],91%
same,Population Pyknosed Nuclei (%),[9],16%
same,Population Tubulin-Different-Phenotype (%),[9],18%
same,Total Cell Count,[9],160
same,Population Apoptotic (%),[10],62%
same,Population Fragmented Nuclei (%),[10],9%
same,Population Healthy Nuclei (%),[10],79%
same,Population Hoechst High Intensity Objects (%),[10],6%
same,Population Membrane Permeable-Phenotype (%),[10],27%
same,Population Mitochondria Different-Phenotype (%),[10],37%
same,Population Mitotic Cells (%),[10],37%
same,Population Normal (%),[10],93%
same,Population Pyknosed Nuclei (%),[10],10%
same,Population Tubulin-Different-Phenotype (%),[10],34%
same,Total Cell Count,[10],91
same,Population Apoptotic (%),[11],78%
same,Population Fragmented Nuclei (%),[11],17%
same,Population Healthy Nuclei (%),[11],53%
same,Population Hoechst High Intensity Objects (%),[11],9%
same,Population Membrane Permeable-Phenotype (%),[11],71%
same,Population Mitochondria Different-Phenotype (%),[11],93%
same,Population Mitotic Cells (%),[11],21%
same,Population Normal (%),[11],90%
same,Population Pyknosed Nuclei (%),[11],29%
same,Population Tubulin-Different-Phenotype (%),[11],97%
same,Total Cell Count,[11],187
same,Population Apoptotic (%),[12],71%
same,Population Fragmented Nuclei (%),[12],18%
same,Population Healthy Nuclei (%),[12],62%
same,Population Hoechst High Intensity Objects (%),[12],6%
same,Population Membrane Permeable-Phenotype (%),[12],68%
same,Population Mitochondria Different-Phenotype (%),[12],88%
same,Population Mitotic Cells (%),[12],28%
same,Population Normal (%),[12],93%
same,Population Pyknosed Nuclei (%),[12],19%
same,Total Cell Count,[12],78
C=CC(=O)Nc1cccc(Sc2nc(Nc3ccc(N4CCN(C)CC4)cc3)ncc2Cl)c1,Population Apoptotic (%),[1],99%
same,Population Fragmented Nuclei (%),[1],5%
same,Population Healthy Nuclei (%),[1],3%
same,Population Hoechst High Intensity Objects (%),[1],10%
same,Population Membrane Permeable-Phenotype (%),[1],100%
same,Population Mitochondria Different-Phenotype (%),[1],100%
same,Population Mitotic Cells (%),[1],0%
same,Population Normal (%),[1],89%
same,Population Pyknosed Nuclei (%),[1],91%
same,Population Tubulin-Different-Phenotype (%),[1],100%
same,Total Cell Count,[1],197
same,Population Apoptotic (%),[2],95%
same,Population Fragmented Nuclei (%),[2],16%
same,Population Healthy Nuclei (%),[2],11%
same,Population Hoechst High Intensity Objects (%),[2],14%
same,Population Mitotic Cells (%),[2],5%
same,Population Normal (%),[2],85%
same,Population Pyknosed Nuclei (%),[2],71%
same,Total Cell Count,[2],119
same,Population Apoptotic (%),[3],28%
same,Population Fragmented Nuclei (%),[3],5%
same,Population Healthy Nuclei (%),[3],83%
same,Population Hoechst High Intensity Objects (%),[3],1%
same,Population Membrane Permeable-Phenotype (%),[3],32%
same,Population Mitochondria Different-Phenotype (%),[3],11%
same,Population Mitotic Cells (%),[3],71%
same,Population Normal (%),[3],98%
same,Population Pyknosed Nuclei (%),[3],10%
same,Population Tubulin-Different-Phenotype (%),[3],25%
same,Total Cell Count,[3],175
same,Population Apoptotic (%),[4],44%
same,Population Fragmented Nuclei (%),[4],8%
same,Population Healthy Nuclei (%),[4],82%
same,Population Hoechst High Intensity Objects (%),[4],14%
same,Population Membrane Permeable-Phenotype (%),[4],25%
same,Population Mitochondria Different-Phenotype (%),[4],10%
same,Population Mitotic Cells (%),[4],55%
same,Population Normal (%),[4],85%
same,Population Pyknosed Nuclei (%),[4],8%
same,Population Tubulin-Different-Phenotype (%),[4],33%
same,Total Cell Count,[4],115
same,Population Apoptotic (%),[5],96%
same,Population Fragmented Nuclei (%),[5],10%
same,Population Hoechst High Intensity Objects (%),[5],7%
same,Population Mitochondria Different-Phenotype (%),[5],96%
same,Population Mitotic Cells (%),[5],3%
same,Population Normal (%),[5],92%
same,Population Pyknosed Nuclei (%),[5],50%
same,Total Cell Count,[5],237
same,Population Apoptotic (%),[6],100%
same,Population Fragmented Nuclei (%),[6],21%
same,Population Healthy Nuclei (%),[6],38%
same,Population Hoechst High Intensity Objects (%),[6],15%
same,Population Membrane Permeable-Phenotype (%),[6],100%
same,Population Mitochondria Different-Phenotype (%),[6],100%
same,Population Mitotic Cells (%),[6],0%
same,Population Normal (%),[6],84%
same,Population Pyknosed Nuclei (%),[6],40%
same,Population Tubulin-Different-Phenotype (%),[6],100%
same,Total Cell Count,[6],127
same,Population Apoptotic (%),[7],42%
same,Population Fragmented Nuclei (%),[7],6%
same,Population Healthy Nuclei (%),[7],82%
same,Population Hoechst High Intensity Objects (%),[7],1%
same,Population Membrane Permeable-Phenotype (%),[7],24%
same,Population Mitochondria Different-Phenotype (%),[7],13%
same,Population Mitotic Cells (%),[7],57%
same,Population Normal (%),[7],98%
same,Population Pyknosed Nuclei (%),[7],11%
same,Population Tubulin-Different-Phenotype (%),[7],18%
same,Total Cell Count,[7],158
same,Population Apoptotic (%),[8],72%
same,Population Fragmented Nuclei (%),[8],7%
same,Population Hoechst High Intensity Objects (%),[8],12%
same,Population Membrane Permeable-Phenotype (%),[8],23%
same,Population Mitochondria Different-Phenotype (%),[8],15%
same,Population Mitotic Cells (%),[8],27%
same,Population Normal (%),[8],87%
same,Population Pyknosed Nuclei (%),[8],9%
same,Population Tubulin-Different-Phenotype (%),[8],22%
same,Total Cell Count,[8],103
